Test [1] deals with T1, DNA topoisomerase 1 (Homo sapiens) (UniProt P11387).
T1 sequence (whole entry): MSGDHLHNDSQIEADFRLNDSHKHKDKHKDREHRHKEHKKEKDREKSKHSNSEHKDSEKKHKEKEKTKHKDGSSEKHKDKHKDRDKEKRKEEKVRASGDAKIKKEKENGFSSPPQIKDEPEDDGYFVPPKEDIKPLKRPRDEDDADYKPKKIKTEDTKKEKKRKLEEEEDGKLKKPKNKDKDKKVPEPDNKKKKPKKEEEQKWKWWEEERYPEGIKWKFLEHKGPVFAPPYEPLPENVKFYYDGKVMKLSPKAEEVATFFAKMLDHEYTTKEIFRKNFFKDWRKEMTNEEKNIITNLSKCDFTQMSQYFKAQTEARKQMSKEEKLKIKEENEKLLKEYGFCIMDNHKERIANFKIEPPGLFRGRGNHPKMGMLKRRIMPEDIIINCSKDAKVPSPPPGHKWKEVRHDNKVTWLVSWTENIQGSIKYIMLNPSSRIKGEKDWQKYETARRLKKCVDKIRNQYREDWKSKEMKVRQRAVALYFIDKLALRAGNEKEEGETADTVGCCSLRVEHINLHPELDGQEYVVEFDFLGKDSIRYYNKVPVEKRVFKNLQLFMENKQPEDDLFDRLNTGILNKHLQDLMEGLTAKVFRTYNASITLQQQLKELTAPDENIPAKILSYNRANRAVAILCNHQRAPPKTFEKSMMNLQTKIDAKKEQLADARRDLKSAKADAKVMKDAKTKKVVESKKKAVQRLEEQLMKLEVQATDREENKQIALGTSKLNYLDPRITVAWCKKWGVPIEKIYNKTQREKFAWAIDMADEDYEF
Briefly: Inhibition of human recombinant topoisomerase-1 assessed as conversion of super-coiled plasmid DNA pBR322 to relaxed DNA at 100 uM after 30 mins by ethidium bromide staining-based agarose gel electrophoresis (reference value: 62.9%). Put shortly: (§1)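 Relaxation of supercoiled pBR322 (100 ng) by 0.4 units recombinant human topo I, with or without compound (20 mM DMSO stocks), for 30 min at 37 °C. Buffer: 10 mM Tris-HCl pH 7.9, 150 mM NaCl, 0.1% BSA, 1 mM spermidine, 5% glycerol. Stopped with sarcosyl. Run on 1% agarose in TAE at 15 V for 7 h, stained with ethidium bromide, bands quantified under UV.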

For test [2], the system named is DU-145. Kind of test: Cytotoxicity against human DU145 cells after 2 days by CCK-8 assay. Format: functional, cell-based. The note with it: DU-145, 48 h. Put shortly:
(§2)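 Cells seeded at 2~4 × 10^4 per well, grown overnight in medium with 10% FBS at 37 °C, 5% CO2. On day 2, after 4 h FBS starvation, medium replaced with medium containing graded compound concentrations. On day 4, CCK-8 added for 4 h, then absorbance read at 450 nm. IC50 from four-parameter logistic fit. Mean ± S.D. of three experiments, each run in triplicate.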
In general terms: Formazan colour is commonly taken as a measure of viable cells.

Test [3] has as its target DNA topoisomerase 2-alpha (Homo sapiens) (UniProt P11388). Briefly: Inhibition of human recombinant topoisomerase-2 alpha assessed as conversion of super-coiled plasmid DNA pBR322 to relaxed DNA at 100 uM after 30 mins by ethidium bromide staining-based agarose gel electrophoresis (reference value: 87.8%). Put shortly:
(§3)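 Supercoiled pBR322 (200 ng) incubated with 1 unit human topo IIα, with or without compound, for 30 min at 30 °C. Buffer: 10 mM Tris-HCl pH 7.9, 50 mM NaCl, 5 mM MgCl2, 1 mM EDTA, 1 mM ATP, 15 μg/mL BSA. Stopped with EDTA. Run on 1% agarose in TAE at 25 V for 4 h, stained with ethidium bromide, supercoiled DNA quantified under UV.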

Test [4] can be described thus: Cytotoxicity against human HCT15 cells after 2 days by CCK-8 assay. Format: functional, cell-based. Conditions: HCT-15, 48 h. Put shortly:
as §2

Test [5] concerns MCF7. Briefly: Cytotoxicity against human MCF7 cells after 2 days by CCK-8 assay. It counts as functional, cell-based. Conditions: MCF7, 48 h. The gist of the method:
as §2

Test [6] has as its target T1, DNA topoisomerase 1 (Homo sapiens). Briefly: Inhibition of human recombinant topoisomerase-1 assessed as conversion of super-coiled plasmid DNA pBR322 to relaxed DNA at 100 uM after 30 mins by ethidium bromide staining-based agarose gel electrophoresis (reference value: 45.2%). Put shortly:
as §1

For test [7], the target named is DNA topoisomerase 2-alpha (Homo sapiens) (UniProt P11388). Kind of test: Inhibition of human recombinant topoisomerase-2 alpha assessed as conversion of super-coiled plasmid DNA pBR322 to relaxed DNA at 100 uM after 30 mins by ethidium bromide staining-based agarose gel electrophoresis (reference value: 32.4%). Put shortly: as §3
Test [8] addresses T1, DNA topoisomerase 1 (Homo sapiens). Briefly: Inhibition of human recombinant topoisomerase-1 assessed as conversion of super-coiled plasmid DNA pBR322 to relaxed DNA at 100 uM after 30 mins by ethidium bromide staining-based agarose gel electrophoresis relative to camptothecin.
The target in test [9] is DNA topoisomerase 2-alpha (Homo sapiens) (UniProt P11388). Kind of test: Inhibition of human recombinant topoisomerase-2 alpha assessed as conversion of super-coiled plasmid DNA pBR322 to relaxed DNA at 100 uM after 30 mins by ethidium bromide staining-based agarose gel electrophoresis relative to etoposide.
The target is the same in test [10]. Briefly: Inhibition of human recombinant topoisomerase-2 alpha assessed as conversion of super-coiled plasmid DNA pBR322 to relaxed DNA at 20 uM after 30 mins by ethidium bromide staining-based agarose gel electrophoresis (reference value: 46.7%). The gist of the method: as §3
Test [11] has as its target T1, DNA topoisomerase 1 (Homo sapiens). Kind of test: Inhibition of human recombinant topoisomerase-1 assessed as conversion of super-coiled plasmid DNA pBR322 to relaxed DNA at 100 uM after 30 mins by ethidium bromide staining-based agarose gel electrophoresis (reference value: 51.5%). Put shortly: as §1
Test [12] relates to HeLa. Kind of test: Cytotoxicity against human HeLa cells after 2 days by CCK-8 assay. It counts as functional, cell-based. The note with it: 48 h. The gist of the method: as §2
For test [13], the target named is DNA topoisomerase 2-alpha (Homo sapiens) (UniProt P11388). Kind of test: Inhibition of human recombinant topoisomerase-2 alpha assessed as conversion of super-coiled plasmid DNA pBR322 to relaxed DNA at 20 uM after 30 mins by ethidium bromide staining-based agarose gel electrophoresis (reference value: 42.1%). The gist of the method:
as §3

The target is the same in test [14]. Kind of test: Inhibition of human recombinant topoisomerase-2 alpha assessed as conversion of super-coiled plasmid DNA pBR322 to relaxed DNA at 100 uM after 30 mins by ethidium bromide staining-based agarose gel electrophoresis (reference value: 83.7%). The gist of the method: as §3

pIC50: −log10 of the molar value.

Chain of DNA topoisomerase 2-alpha (Homo sapiens) (P11388 whole entry): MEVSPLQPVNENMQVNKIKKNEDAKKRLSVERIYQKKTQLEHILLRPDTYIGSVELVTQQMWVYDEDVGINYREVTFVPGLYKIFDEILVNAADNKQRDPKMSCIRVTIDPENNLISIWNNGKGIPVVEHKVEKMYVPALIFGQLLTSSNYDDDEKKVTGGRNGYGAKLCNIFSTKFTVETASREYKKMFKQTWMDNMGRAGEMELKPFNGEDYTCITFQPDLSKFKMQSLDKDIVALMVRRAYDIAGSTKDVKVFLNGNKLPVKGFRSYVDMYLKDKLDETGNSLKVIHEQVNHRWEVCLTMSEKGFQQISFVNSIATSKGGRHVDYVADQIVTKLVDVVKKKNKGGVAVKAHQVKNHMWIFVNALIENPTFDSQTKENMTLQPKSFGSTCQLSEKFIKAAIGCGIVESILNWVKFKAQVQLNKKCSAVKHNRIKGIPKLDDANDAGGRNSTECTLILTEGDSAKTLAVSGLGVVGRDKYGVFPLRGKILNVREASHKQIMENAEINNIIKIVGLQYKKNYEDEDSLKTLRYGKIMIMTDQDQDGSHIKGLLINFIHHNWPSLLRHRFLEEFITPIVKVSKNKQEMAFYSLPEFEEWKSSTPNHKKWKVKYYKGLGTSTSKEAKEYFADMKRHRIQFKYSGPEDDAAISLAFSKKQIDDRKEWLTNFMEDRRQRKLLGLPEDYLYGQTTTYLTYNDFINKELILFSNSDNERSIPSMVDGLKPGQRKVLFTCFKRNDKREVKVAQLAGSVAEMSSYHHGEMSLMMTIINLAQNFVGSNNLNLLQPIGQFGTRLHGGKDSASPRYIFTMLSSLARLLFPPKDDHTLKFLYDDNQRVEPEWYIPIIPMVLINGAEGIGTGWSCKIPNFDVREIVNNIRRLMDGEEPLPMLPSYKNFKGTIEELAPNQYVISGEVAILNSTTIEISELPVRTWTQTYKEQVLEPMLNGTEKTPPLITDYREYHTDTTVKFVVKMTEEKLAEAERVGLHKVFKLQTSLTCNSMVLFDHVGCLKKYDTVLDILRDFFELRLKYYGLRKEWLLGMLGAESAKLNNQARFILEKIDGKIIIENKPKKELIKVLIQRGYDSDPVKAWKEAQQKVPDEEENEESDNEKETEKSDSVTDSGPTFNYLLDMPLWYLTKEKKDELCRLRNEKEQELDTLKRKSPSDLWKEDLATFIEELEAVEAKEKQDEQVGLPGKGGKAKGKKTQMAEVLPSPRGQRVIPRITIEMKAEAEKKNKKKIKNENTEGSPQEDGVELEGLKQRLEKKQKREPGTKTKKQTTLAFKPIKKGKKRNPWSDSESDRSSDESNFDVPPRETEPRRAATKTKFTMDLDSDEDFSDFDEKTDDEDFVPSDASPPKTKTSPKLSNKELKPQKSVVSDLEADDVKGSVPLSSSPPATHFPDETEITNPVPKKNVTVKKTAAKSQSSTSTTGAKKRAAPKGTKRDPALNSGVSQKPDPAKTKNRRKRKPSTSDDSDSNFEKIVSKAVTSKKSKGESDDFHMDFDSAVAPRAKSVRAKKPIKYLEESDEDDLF

Consider `c1csc(-c2cc(-c3cccs3)c3c(n2)-c2ccccc2C3)c1`, for which the inhibition was 4.7% in test [1] and 9.8% in test [3]. Further, the pIC50 in [2], in [4] and in [5] was below 4.30 in each case.

`c1ccc(-c2cc(-c3ccoc3)c3c(n2)-c2ccccc2C3)nc1`: the figures for the inhibition in [6] and in [7] were 8.6% and 17.5%, respectively.

On to `c1coc(-c2cc(-c3ccoc3)c3c(n2)-c2ccccc2OC3)c1`, for which the Ratio in [8] is 1.2; in test [9] it was 0.89.

As to `c1csc(-c2cc(-c3ccsc3)nc3c2Cc2ccccc2-3)c1`, the figures for the inhibition in test [1] and in test [3] were 4.1% and 17.8%, respectively. Moreover, the pIC50 in test [2], in test [4] and in [5] was below 4.30 in each case.

In the case of `c1ccc(-c2cc(-c3cccnc3)c3c(n2)-c2ccsc2CC3)cc1`, the results for the Ratio in test [8] and in test [9] were 1.15 and below 0.2, respectively.

For `c1ccc(-c2cc(-c3cccs3)nc3c2Cc2ccccc2-3)cc1`, the inhibition was 5.8% in [1], 56% in test [3] and 0% in [10]. For the same molecule, the pIC50 in test [2], in test [4] and in [5] was below 4.30 each time.

For the molecule `c1ccc(-c2cc(-c3cccnc3)nc3c2COc2ccccc2-3)nc1`, the Ratio in test [8] is 1.58; in test [9], below 0.2.

Take `c1coc(-c2cc(-c3cccs3)c3c(n2)-c2ccccc2C3)c1`: the inhibition in test [11] was 2%; in test [13], 79.6%; in test [14], 83.9%. Also, the pIC50 is below 4.30 in test [12], below 4.30 in [2], 4.63 in test [4] and below 4.30 in [5]. The Ratio is below 0.2 in test [8] and 1 in test [9].

As to `c1ccc(-c2cc(-c3ccco3)nc3c2oc2ccccc23)cc1`, the figures for the Ratio in test [8] and in test [9] were below 0.2 and 1.11, respectively.

On to `c1ccc(-c2cc(-c3ccsc3)nc3c2COc2ccccc2-3)cc1`, for which the Ratio in test [8] was 1.67; in test [9], 1.13.

Consider `c1ccc(-c2cc(-c3ccsc3)nc3c2Cc2ccccc2-3)nc1`, for which the inhibition stood at 3.5% in test [1] and 3.2% in test [3]. Also, the pIC50 in test [2], in test [4] and in test [5] was below 4.30 each time.

Turning to `c1ccc(-c2cc(-c3ccccn3)c3c(n2)-c2ccccc2C3)nc1`, the values for the inhibition in test [6] and in test [7] were 6.2% and 10.2%, respectively.

With `COc1cccc2c1C(=O)c1c(O)c3c(c(O)c1C2=O)C[C@@](O)(C(=O)CO)C[C@@H]3O[C@H]1C[C@H](N)[C@H](O)[C@H](C)O1` [DOXORUBICIN], the pIC50 in test [4] is 5.97; in test [5] it was 6.40.

Turning to `c1ccc2c(c1)OCc1c(-c3ccsc3)cc(-c3ccsc3)nc1-2`, the Ratio in test [8] worked out at 1.42; in test [9] it was 0.9.

Turning to `c1coc(-c2cc(-c3ccsc3)c3c(n2)-c2ccccc2C3)c1`, the inhibition in test [11] is 0%; in test [13], 93%; in test [14], 100%. The pIC50 in [12], in test [2], in test [4] and in test [5] was below 4.30 in each case. Also, the Ratio was below 0.2 in test [8] and 1.19 in [9].

As to `c1coc(-c2cc(-c3cccs3)nc3c2CCc2ccccc2-3)c1`, the values for the Ratio in [8] and in test [9] were 0.97 and below 0.2, respectively.

In the case of `c1ccc(-c2cc(-c3ccco3)c3c(n2)-c2ccccc2C3)nc1`, the results for the inhibition in test [6] and in [7] were 0.6% and 17.7%, respectively.

On to `c1coc(-c2cc(-c3ccco3)c3oc4ccccc4c3n2)c1`, for which the fold change (FC) in test [8] was 0.6. In test [9], the Ratio was 1.11.

Take `c1ccc(-c2cc(-c3ccco3)c3c(n2)-c2ncccc2CC3)nc1`: the results for the Ratio in test [8] and in test [9] were 1.25 and below 0.2, respectively.

Turning to `c1ccc(-c2cc(-c3ccccn3)nc3c2oc2ccccc23)cc1`, the results for the Ratio in test [8] and in [9] were 1.15 and below 0.2, respectively.

In the case of `c1cncc(-c2cc(-c3ccoc3)c3c(n2)-c2ncccc2CC3)c1`, the Ratio in test [8] is 1.36; in [9] it was below 0.2.

Regarding `c1ccc(-c2cc(-c3ccsc3)nc3c2Cc2ccccc2-3)cc1`, the inhibition in [1] is 0.5%; in test [3], 72.5%; in test [10], 0%. Besides, the pIC50 in test [2], in [4] and in test [5] was below 4.30 in each case. The Ratio is below 0.2 in test [8] and 0.83 in test [9].

As to `c1ccc(-c2cc(-c3cccs3)nc3c2Cc2ccccc2-3)nc1`, the inhibition in [1] came to 4.5%; in test [3], 18.1%. The pIC50 in test [2] is below 4.30; in test [4], 5.02; in test [5], 4.36.

On to `c1csc(-c2cc(-c3ccoc3)c3c(n2)-c2ccccc2CC3)c1`, for which the Ratio in test [8] is 0.53; in [9], below 0.2.

For the molecule `COc1cc([C@@H]2c3cc4c(cc3[C@@H](O[C@@H]3O[C@@H]5CO[C@@H](C)O[C@H]5[C@H](O)[C@H]3O)[C@H]3COC(=O)[C@H]23)OCO4)cc(OC)c1O` [ETOPOSIDE], the pIC50 was 5.90 in test [12], 5.96 in test [4] and 6.14 in test [5].

Consider `c1ccc(-c2cc(-c3ccccn3)nc3c2Cc2ccccc2-3)cc1`, for which the inhibition came out at 0% in [6] and 12.3% in [7].

As to `c1cncc(-c2cc(-c3ccncc3)c3c(n2)-c2ccsc2CC3)c1`, the Ratio in [8] is 0.49; in test [9], below 0.2.

Turning to `c1csc(-c2cc(-c3ccsc3)c3c(n2)-c2ccccc2C3)c1`, the results for the inhibition in [1], in test [3] and in test [10] were 10.1%, 100% and 0%, respectively. Also, the pIC50 in test [2], in [4] and in test [5] was below 4.30 each time. In addition, the Ratio was below 0.2 in test [8] and 1.14 in [9].

Turning to `c1ccc(-c2cc(-c3ccco3)c3oc4ccccc4c3n2)cc1`, in [8], the fold change (FC) was below 0.2. Moreover, the Ratio in [9] amounted to 1.24.

With `CC[C@@]1(O)C(=O)OCc2c1cc1n(c2=O)Cc2cc3ccccc3nc2-1` [CAMPTOTHECIN], the pIC50 in test [2] is 6.96; in [4] it was 6.59; in [5], 7.10.

For the molecule `c1ccc(-c2cc(-c3ccsc3)c3c(n2)-c2ccccc2C3)nc1`, the inhibition came out at 1.1% in test [1] and 15% in test [3].

Broadly, the inhibition is the relative decrease from the control value, in per cent. The term pIC50 denotes −log10 of the IC50, conventionally taken in molar units. Low values mean a high IC50, high ones a low IC50.

The values are drawn from ChEMBL document CHEMBL3351359, “Design and synthesis of novel 2,4-diaryl-5H-indeno[1,2-b]pyridine derivatives, and their evaluation of topoisomerase inhibitory activity and cytotoxicity” (Bioorg Med Chem, 2015).
